Compound activity as filed in PubChem BioAssay.
Sampled rows, rich in hits. Any-hit rate of the full collection: about 2.9%.
GalR3 antag = antagonists of human GalR3; O60755; HEK293 GalR3-CNG cAMP membrane potential fluorescence; galR3 body fused to GalR1 C-terminus; inhibition, % at 3 µM; 360,000 compounds, 0.44% hits; AID 651719;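 active = inhibition above the screen-wide average plus 3 SD, cut at about 13% in these data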;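 note: forskolin and galanin both at EC90 stimulate the cells; cAMP rise reported by CNG channel membrane potential dye signal; 0% = forskolin plus galanin with DMSO and 100% = forskolin alone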
Target sequence (O60755 1-299 limits assumed): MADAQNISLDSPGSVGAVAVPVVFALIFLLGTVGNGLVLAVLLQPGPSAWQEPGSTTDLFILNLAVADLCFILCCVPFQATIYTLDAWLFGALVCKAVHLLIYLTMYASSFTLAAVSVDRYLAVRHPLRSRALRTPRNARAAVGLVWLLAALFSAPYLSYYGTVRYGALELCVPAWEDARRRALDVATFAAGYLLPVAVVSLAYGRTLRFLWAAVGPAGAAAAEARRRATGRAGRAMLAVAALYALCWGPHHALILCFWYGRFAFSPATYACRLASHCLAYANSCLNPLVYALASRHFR
MC4R antagonist = blocks human MC4R cAMP signaling; P32245; MC4R-expressing cells, MTII-stimulated cAMP, LANCE TR-FRET; inhibition, % at 6.5 µM; 360,000 compounds, 0.48% hits;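 active = inhibition above its plate's cutoff, the mean of tested wells on that plate plus 3 SD, cut at about 29% in these data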;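 note: 0% = Melanotan II alone and 100% = Melanotan II plus saturating MCL0020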
Target sequence (P32245 whole entry, looked up): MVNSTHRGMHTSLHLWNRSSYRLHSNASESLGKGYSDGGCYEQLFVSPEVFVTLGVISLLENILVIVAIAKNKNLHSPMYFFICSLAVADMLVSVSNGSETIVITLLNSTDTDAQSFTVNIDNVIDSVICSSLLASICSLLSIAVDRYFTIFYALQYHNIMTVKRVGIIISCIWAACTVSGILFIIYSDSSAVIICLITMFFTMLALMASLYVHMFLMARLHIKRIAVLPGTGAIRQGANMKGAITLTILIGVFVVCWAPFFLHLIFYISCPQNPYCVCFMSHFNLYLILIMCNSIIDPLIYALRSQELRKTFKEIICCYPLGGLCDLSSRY
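System: U2OS-MC4R stable cell line; Technique: Eu-cAMP/anti-cAMP TR-FRET, emission 671 nm; Repeats: single well per compound; Also added: Melanotan II; Dosing: one concentration, 6.5 µM nominal; Schedule: 30-min compound, 1-h challenge, 1-h detection, room temperature.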
H9c2 TAG inh = triacylglycerol accumulation inhibition | 230,000 compounds, 0.66% hits | AID 651582 | inhibition, % at 12.5 µM | H9c2 cells, Nile Red lipid (TAG) fluorescence; cells loaded with 200 µM oleic acid;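 active = pattern-corrected inhibition of lipid staining of at least 50% with the nuclear-stain viability signal not falling by more than 50%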;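 note: 0% = DMSO wells and 100% = triacsin C control wells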
Calb FLC = affects C. albicans growth with fluconazole. C. albicans CaCi-2 + fluconazole, Alamar Blue growth, 48 h. growth inhibition, % (test concentration not listed). 300,000 compounds, 0.57% hits. AID 1979;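 active = growth inhibition above about 58% in most replicates, limit read from the data, passing the limit was not always enough; inconclusive = exactly half the replicates above a set limit; inactive = most replicates below a set limit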;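 note: all wells also contain fluconazole at 8 µg/ml as a sub-toxic cotreatment; 0% = median of DMSO wells and 100% = median of geldanamycin control wells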
MC4R ag barr = activates human MC4R beta-arrestin recruitment | P32245 | U2OS MC4R beta-arrestin complementation, luminescence; percent of melanotan II response, DMSO zero | activation, % at 8.9 µM | 360,000 compounds, 0.98% hits;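 active = activation above a per-plate cutoff, the mean activation of sample wells on that plate plus 3 SD, cut at about 8% in these data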
Efflux pump inh = blocks antifungal efflux pumps in multiplex yeast assay; S. cerevisiae Candida pump triplex, Nile Red efflux; inhibition, % at 10 µM; 330,000 compounds, 0.44% hits;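 active = plate passing quality check with inhibition over a set limit, or well fluorescence over plate mean plus 4 SD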;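 note: Nile Red retained in pooled yeast measured as flow cytometry median fluorescence; 0% = buffer negative control and 100% = Enniatin B positive control; higher means more Nile Red kept so more efflux inhibition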
U2OS cAMP counter = counter-screen for MC4R antagonists: nonselective cAMP signaling inhibitors; shares compounds with MC4R antagonist; inhibition, % at 6.5 µM; parental U2OS, forskolin cAMP, LANCE TR-FRET; 1,600 compounds, 26% hits; AID 602193;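 active = mean inhibition over triplicates above the low-control well mean plus 3 SD, set per campaign, cut at about 13% in these data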;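 note: signal is single emission at 671 nm which falls as cellular cAMP rises; 0% = forskolin-stimulated wells and 100% = buffer without forskolin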
MC4R cAMP antag = human MC4R cAMP antagonism confirmation; shares compounds with MC4R antagonist; MC4R-expressing cells, MTII-stimulated cAMP, TR-FRET; inhibition, % at 6.5 µM; 1,600 compounds, 27% hits; in the data active = inhibition above about 29%;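 note: 0% = agonist stimulated wells alone and 100% = agonist stimulated wells plus saturating reference antagonist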
MC4R barr conf = human MC4R beta-arrestin agonism confirmation | shares compounds with MC4R ag barr | U2OS MC4R beta-arrestin recruitment, luminescence; scaled DMSO 0%, Melanotan II 100% | activation, % at 8.9 µM | 2,400 compounds, 31% hits | AID 602192;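 active = mean activation across replicates above the hit cutoff set in the earlier primary screen, cut at about 8% in these data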
MOR DOR agonist = counter-screen for MC4R agonists: agonists of mu-delta opioid heterodimer; U2OS PathHunter beta-arrestin, beta-gal luminescence; percent of deltorphin B response, DMSO zero; AID 602194; activation, % at 9.2 µM; shares compounds with MC4R ag barr; 2,400 compounds, 5.8% hits;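 active = mean activation across replicates exceeds the hit threshold derived in the earlier primary screen, cut at about 18% in these data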;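 note: 100% = deltorphin B at 0.9 µM final and 0% = DMSO alone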
* = called active by the depositor; ? = inconclusive; nt = no result shown; ! = not active in a repeat.

SMILES | GalR3 antag | MC4R antagonist | H9c2 TAG inh | Calb FLC | MC4R ag barr | Efflux pump inh | U2OS cAMP counter | MC4R cAMP antag | others
O=C(Nc1nc2ccc(SC(F)F)cc2s1)c1ccc(NS(=O)(=O)c2ccc(F)c(F)c2)cc1 | -2 | 37* | nt | ? | 35* | 0 | 2 | -3 | MC4R barr conf=34*;MOR DOR agonist=3
COCCCNC(=O)/C=C1\Sc2ccccc2N(Cc2ccccc2F)C1=O | -5 | 44* | 16 | 5 | 0 | 0 | 46* | 34*
O=C1c2cccc3c(N4CCCCC4)ccc(c23)C(=O)N1c1ccccn1 | 1 | 1 | 15 | 2 | -1 | 0 | nt | nt
COc1ccc(CNC(=O)CNC(=O)[C@@H]2Cc3ccccc3CN2)cc1 | -8 | 7 | nt | -6 | 0 | 0 | nt | nt
Cc1ccc(OCC(=O)NC(=S)Nc2ccc3c4c(cccc24)CC3)cc1 | -5 | 39* | nt | -5 | 13* | 0 | 7 | 14 | MC4R barr conf=12*;MOR DOR agonist=3
CC(CC(=O)c1ccccc1)=NCCCN=C(C)CC(=O)c1ccccc1 | 0 | -11 | -3 | nt | 1 | nt | nt | nt
Cc1cccc2cc(COC(=O)c3cccc([N+](=O)[O-])c3)c(=O)[nH]c12 | nt | nt | nt | 6 | nt | 0 | nt | nt
COc1ccc(N2CCN(c3nc(Cl)nc(Nc4ccc(F)cc4)n3)CC2)cc1 | -5 | 38* | nt | 7 | -3 | 0 | 14* | 55*
C=CCC[C@@H](CCCCC)OC(=O)/C=C/[C@H](O)[C@@H](O)C[C@H](O)CC=C | 0 | nt | nt | nt | nt | nt | nt | nt
COc1ccc(C(C)C)cc1-c1cccc2nncn12 | 1 | 11 | 11 | nt | 0 | nt | nt | nt
COc1cccc(-c2nc(SCC(=O)Nc3nc(-c4ccccc4)c(C)s3)[nH]c(=O)c2C#N)c1 | -4 | 9 | 1 | ? | -1 | 0 | nt | nt
Cc1ccc(C(C)C)c(OCc2ccc(C(=O)N/N=C/c3ccc(C(=O)O)cc3)cc2)c1 | -6 | -11 | -11 | 2 | 2 | 0 | nt | nt
O=C1CC(SC(=Nc2ccccc2)Nc2ccccc2)C(=O)N1c1cccc(Cl)c1 (stereo not given) | 2 | 17 | nt | 16 | 0 | 0 | nt | nt
Cc1cccc(CS(=O)(=O)c2ncc(Cl)c(C(=O)Nc3nnc(C(C)C)s3)n2)c1 | nt | 58* | nt | -1 | -3 | 0 | 27* | 54*
CCCCC(=O)OCC(=O)c1cc(C)n(-c2c(C)n(C)n(-c3ccccc3)c2=O)c1C | -11 | 31* | 1 | -2 | 0 | 0 | 0 | 0
COc1cccc(C(=O)Nc2sc(C(C)C)cc2C(N)=O)c1OC | -3 | 30* | 0 | 7 | 0 | 0 | 2 | 20
O=C(Nc1ccc(-c2nc3ccccc3o2)cc1)c1ccc2c(c1)OCO2 | -7 | 30* | nt | 14 | 20* | 0 | 1 | -8 | MC4R barr conf=12*;MOR DOR agonist=7
Cc1ccc(-n2c(N)c(C(=O)Nc3c(C)n(C)n(-c4ccccc4)c3=O)c3nc4ccccc4nc32)cc1C | nt | nt | nt | -3 | nt | 0 | nt | nt
COC(=O)COc1cccc(NC(=O)C(c2ccccc2)c2ccccc2)c1 | -10 | 29* | nt | -1 | 2 | 0 | 7 | 15
O=Nc1c(-c2c(O)[nH]c3cc(Br)ccc23)[nH]c2ccccc12 | nt | 62* | 84* | 53 | 14* | 0 | 5 | 56* | MC4R barr conf=0;MOR DOR agonist=3
CCCCCn1ccc(=N)cc1 | 9 | -1 | -43 | -1 | 0 | 0 | nt | nt
O=C(CC1C(=O)NCCN1CC1CCCCC1)NCc1cccc(F)c1F (stereo not given) | -3 | 30* | 13 | -20 | 3 | 0 | 0 | -1
CCOc1ccc(-c2nnc3ccc(SCC(=O)N4CCN(c5ccccc5)CC4)nn23)cc1 | -5 | 32* | 9 | nt | 0 | nt | 3 | 4
Cc1ccc(CS(=O)(=O)c2ncc(Cl)c(C(=O)Nc3ccc(OC(F)F)cc3)n2)cc1 | -3 | 40* | nt | -2 | -4 | 0 | 23* | 13
CCOCCOC(=O)c1[nH]c2c(c1C)C(=O)CC(c1ccccc1)C2 (stereo not given) | 3 | -24 | nt | -4 | 0 | 0 | nt | nt
SMILES | GalR3 antag | MC4R antagonist | H9c2 TAG inh | Calb FLC | MC4R ag barr | Efflux pump inh | U2OS cAMP counter | MC4R cAMP antag | others
O=C(COC(=O)c1nc(Cl)c(Cl)c(Cl)c1Cl)c1ccc[nH]1 | 3 | 39* | 3 | 18 | -3 | 0 | 11 | 37*
CCN(CC(=O)Nc1ccc(Cl)c(S(=O)(=O)N(C)C)c1)CC(=O)NC(C)C | -7 | 30* | 12 | 0 | 0 | 0 | 1 | -15
O=C(/C=C/c1ccc(-c2ccccc2[N+](=O)[O-])o1)c1ccccc1 | -4 | 30* | -1 | -4 | 0 | 0 | 1 | 4
COc1cccc(C(=O)O/N=C(\N)c2ccccn2)c1OC | -8 | -2 | nt | 29 | -1 | 0 | nt | nt
O=C1NC[C@H](CCCCN2C[C@H](Cc3ccc(O)cc3)N(CCc3ccccc3)C(=O)C2=O)N(CCc2ccc(O)cc2)C1=O | 0 | nt | nt | nt | nt | nt | nt | nt
COc1cccc(C(=O)C(C#N)=C(SC)SC)c1 | -2 | 42* | 32 | -2 | 24* | 0 | 10 | 23 | MC4R barr conf=14*;MOR DOR agonist=19*
c1ccc(Nc2ccccn2)cc1 | -3 | -6 | -18 | -1 | -1 | 0 | nt | nt
C[C@@H]1ON(C)[C@H]2C[C@H]3c4[nH]c5c(-c6cccc(F)c6)cccc5c4CCN3C(=O)[C@@H]12 | -7 | nt | nt | nt | nt | nt | nt | nt
COC(=O)c1sccc1NC(=S)Nc1ccc(F)cc1F | -3 | 30* | 2 | -33 | 1 | 0 | -1 | -19
Cc1cc(O)c(NC(=S)NC(=O)c2ccc(-c3ccc(Cl)cc3)o2)cc1C | 4 | 4 | 2 | 31 | -10 | 0 | nt | nt
COc1ccc(-n2c(-c3ccccc3)nnc2-c2ccc(Cl)cc2)cc1 | -5 | -5 | -14 | 2 | 0 | 0 | nt | nt
COc1cccc(NS(=O)(=O)c2ccc3[nH]cc(C(=O)NCCC(C)C)c(=O)c3c2)c1 | -1 | 29* | nt | -2 | 1 | 0 | 2 | -3
